The subject of test [1] is MCF7. Kind of test: Growth-Inhibitory activity against MCF-7 Cells in the presence of S-9 Mix. The class given is functional, cell-based. As to conditions: Homo sapiens. The gist of the method: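 MCF-7 cells were exposed to compound for 6 days and counted with a microcell counter. S-9 mix was in the medium at 0.125% of a 30% S-9 mix solution. That solution was made from rat liver S-9, glucose 6-phosphate, β-NADPH, 20 mM HEPES, 50 mM MgCl2, 330 mM KCl and water.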

In test [2] the test system is MCF7. The test is described as follows: Growth-Inhibitory activity against MCF-7 Cells in the absence of S-9 Mix. The class given is functional, cell-based, Homo sapiens. The gist of the method:
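MCF-7 cells were exposed to compound for 6 days in medium without S-9 mix, and cells were counted with a microcell counter.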

Another test relates to SK-BR-3. The test is described as follows: In vitro Growth Inhibitory activity against SK-BR-3 Human breast cancer cell line. The class given is functional, cell-based. The gist of the method:
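SK-BR-3 was seeded at 1 × 10^4 cells/well in McCoy's 5a with 10% FBS, treated for 6 days, and counted with a microcell counter.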

Another test deals with T47D. Kind of test: In vitro Growth Inhibitory activity against T-47D Human breast cancer cell line. The class given is functional, cell-based. The gist of the method: (§1)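 Cells were grown in RPMI 1640 with 10% FBS. Seeding per well was 3 × 10^3 for T-47D and OVCAR-3, and 1.5 × 10^3 for MKN-28 and PSN-1. Compound exposure lasted 6 days, and cells were counted with a microcell counter.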

The subject of test [3] is MCF7. The test is described as follows: In vitro Growth Inhibitory activity against MCF-7 Human breast cancer cell line. In kind it is functional, cell-based. The gist of the method: (§2)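 Each cell line was treated for 6 days, and growth was read by counting cells with a microcell counter.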
The next test has as its system MDA-MB-453. The test is described as follows: In vitro Growth Inhibitory activity against MD-453 Human breast cancer cell line. The class given is functional, cell-based. The gist of the method:
as §2

The next test concerns WiDr. The test is described as follows: In vitro Growth Inhibitory activity against WiDr Human colon cancer cell line. The class given is functional, cell-based. The gist of the method:
(§3)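 Cells were grown with 10% FBS. Seeding per well was 3 × 10^3 for Ishikawa, 5 × 10^3 for Hep-G2, 2.5 × 10^3 for WiDr and 1.5 × 10^3 for ACHN. Exposure lasted 6 days, followed by microcell-counter cell counts.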

The next test has as its system A2780. Kind of test: In vitro Growth Inhibitory activity against A2780 Human ovarian cancer cell line. The class given is functional, cell-based. The gist of the method:
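A2780 was seeded at 1 × 10^3 cells/well in RPMI 1640 with 5% FBS, exposed to compound for 6 days, and counted with a microcell counter.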

A further test concerns PSN1. Kind of test: In vitro Growth Inhibitory activity against PSN-1 Human pancreas cancer cell line. The class given is functional, cell-based. The gist of the method: as §1
Another test concerns A-431. Kind of test: In vitro Growth Inhibitory activity against A431 Human vulva cancer cell line. In kind it is functional, cell-based. The gist of the method:
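A431 was seeded at 1.5 × 10^3 cells/well in Dulbecco's modified Eagle's medium with FBS, treated for 6 days, and counted with a microcell counter.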

The next test deals with HepG2. The test is described as follows: In vitro Growth Inhibitory activity against HepG2 Human liver cancer cell line. The class given is functional, cell-based. The gist of the method:
as §3

For another test, the system named is Ishikawa. The test is described as follows: In vitro Growth Inhibitory activity against Ishikawa Human endometrial cancer cell line. The class given is functional, cell-based. The gist of the method:
as §3

The subject of another test is MKN-28. Kind of test: In vitro Growth Inhibitory activity against MKN Human stomach cancer cell line. The class given is functional, cell-based. The gist of the method: as §1
A further test relates to ACHN. Kind of test: In vitro Growth Inhibitory activity against ACHN Human kidney cancer cell line. The class given is functional, cell-based. The gist of the method:
as §3

The test system of another test is OVCAR-3. The test is described as follows: In vitro Growth Inhibitory activity against OVCAR-3 Human ovarian cancer cell line. In kind it is functional, cell-based. The gist of the method: as §1

Molecules are shown by their SMILES.

In general, IC50 refers to the midpoint of a concentration-inhibition curve.

Consider `Nc1ccc(-c2cc(=O)c3c(N)ccc(Cl)c3o2)cc1`, for which the half-inhibitory concentration (IC50) in the test with MCF7 [1] was determined as 250 nM; in the test with MCF7 [2] (Homo sapiens, MCF7), 9.8 nM.

With `Nc1ccc(-c2cc(=O)c3c(N)ccc(O)c3o2)cc1`, the IC50 in the test with MCF7 [1] was determined as 16000 nM; in the test on MCF7 [2] (Homo sapiens, MCF7) it was 5300 nM.

On to `Nc1ccc(-c2cc(=O)c3c(N)c(Br)cc(Br)c3o2)cc1`, for which, in the test with MCF7 [2] (Homo sapiens, MCF7), the IC50 was 6300 nM.

Turning to `Nc1ccc(-c2cc(=O)c3c(N)ccc(F)c3o2)cc1`, the IC50 stood at 170 nM in the test on MCF7 [1] and 6.9 nM with MCF7 [2] (Homo sapiens, MCF7).

For the molecule `COc1ccc(N)c2c(=O)cc(-c3ccc(N)cc3)oc12`, the half-inhibitory concentration (IC50) was 21000 nM in the test with MCF7 [2] (Homo sapiens, MCF7) and 19000 nM with MCF7 [2] (mcf7).

With `Nc1ccc(-c2cc(=O)c3c(N)c(F)cc(F)c3o2)cc1F`, the half-maximal inhibitory concentration (IC50) in the test with SK-BR-3 was 2.5 nM; with T47D, 31 nM; in the test on MCF7 [3], 1.2 nM; in the test with MDA-MB-453, above 1000 nM; with WiDr it was above 1000 nM; with A2780, 1.3 nM. In addition, the IC50 in the test on PSN1 is above 1000 nM; with A-431, above 1000 nM; in the test with MCF7 [1], 25 nM; in the test with MCF7 [2] (Homo sapiens, MCF7), 1.2 nM; with HepG2, 2.8 nM; in the test on Ishikawa, 13 nM. Moreover, the figures for the half-inhibitory concentration (IC50) in the test with MKN-28, with ACHN and in the test on OVCAR-3 were above 1000 nM, above 1000 nM and 14 nM, respectively.

Regarding `Cc1ccc(N)c2c(=O)cc(-c3ccc(N)c(F)c3)oc12`, the half-inhibitory concentration (IC50) in the test with MCF7 [1] worked out at 180 nM; in the test on MCF7 [2] (Homo sapiens, MCF7) it was 15 nM.

Take `Nc1ccc(-c2cc(=O)c3c(N)c(Cl)ccc3o2)cc1`: the 50% inhibitory concentration (IC50) in the test on MCF7 [1] was above 10000 nM; in the test on MCF7 [2] (Homo sapiens, MCF7), 3.9 nM.

In the case of `Nc1ccc(-c2cc(=O)c3c(N)c(F)ccc3o2)cc1`, the IC50 in the test with MCF7 [1] is 130 nM; with MCF7 [2] (Homo sapiens, MCF7), 4.4 nM.

Turning to `Nc1ccc(-c2cc(=O)c3c(N)cccc3o2)cc1`, the half-inhibitory concentration (IC50) in the test on MCF7 [1] turned out to be 210 nM; in the test with MCF7 [2] (Homo sapiens, MCF7), 7.3 nM.

On to `Nc1ccc(-c2cc(=O)c3c(N)c(Cl)cc(Cl)c3o2)cc1`, for which the IC50 turned out to be 610 nM with MCF7 [1] and 53 nM in the test on MCF7 [2] (Homo sapiens, MCF7).

In the case of `Nc1c(F)cc(-c2cc(=O)c3c(N)c(F)cc(F)c3o2)cc1F`, the half-inhibitory concentration (IC50) in the test on MCF7 [1] is 89 nM; in the test with MCF7 [2] (Homo sapiens, MCF7), 4 nM.

With `Cc1cc(C)c2oc(-c3ccc(N)c(F)c3)cc(=O)c2c1N`, the half-maximal inhibitory concentration (IC50) in the test with MCF7 [1] stood at 110 nM; in the test on MCF7 [2] (Homo sapiens, MCF7), 36 nM.

As to `Nc1ccc(-c2cc(=O)c3c(N)c(F)cc(F)c3o2)cc1`, the concentration for half-maximal inhibition (IC50) in the test on MCF7 [1] was 46 nM; with MCF7 [2] (Homo sapiens, MCF7) it was 6 nM.
